Measured values reported in ChEMBL document CHEMBL1126117, “Synthesis and chemical characterization of N-substituted phenoxazines directed toward reversing vinca alkaloid resistance in multidrug-resistant cancer cells” (J Med Chem, 1992).

Experiments:
GC3/Cl [1] = test: Increase in the accumulation of vinblastine in multi-drug resistant GC3/Cl (human adenocarcinoma) cell line in vitro.; type: functional; parameters: concentration or dose not given beside the values
KB [2] = test: Increase in the accumulation of vincristine in multi-drug resistant KB8-5 (HeLa variant) cell line in vitro.; type: functional, Homo sapiens; parameters: concentration or dose not given beside the values
Procedure, shortened: (§1)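 Radiolabel accumulation. Cell monolayers (2×10^6 cells, attached overnight; KBChR-8-5 kept with 10 ng/mL colchicine) were washed and held 10 min in physiologic Tris buffer. They were then given serum-free RPMI-1640 in 25 mM Hepes, pH 7.4, with [3H]VCR (70.4 nM) or [3H]VLB (49.5 nM), ±modulator at 100 μM (<0.1% DMSO), for 2 h at room temperature. Cells were washed in ice-cold PBS, trypsinized and scintillation-counted, with cell number counted per dish. Percent control = uptake with/without modulator ×100. Mean of two experiments, each done in triplicate.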

KB [3] = test: Increase in the accumulation of vinblastine in multi-drug resistant KB8-5 (HeLa variant) cell line in vitro.; type: functional, Homo sapiens; parameters: concentration or dose not given beside the values; procedure, shortened: as §1
GC3/Cl [4] = test: Concentration required to produce 10% reduction in clonogenic survival of GC3/Cl cell line.; type: functional, cell-based; settings: Homo sapiens
Procedure, shortened: (§2)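 Clonogenic survival. KBChR-8-5 cells were plated in triplicate at 1000/well and GC3 cells at 3000/well. After 24 h the medium was replaced with fresh medium holding modulator at 1-100 μM (final 0.1% DMSO). Cells were kept 7 days at 37 °C, then stained with crystal violet and the colonies counted. The 50% and 10% colony-reduction concentrations were read from concentration-survival curves versus controls.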

GC3/Cl [5] = test: Concentration required to produce 50% reduction in clonogenic survival of GC3/Cl cell line.; type: functional, cell-based; settings: Homo sapiens; procedure, shortened: as §2
GC3/Cl [6] = test: Inhibitory concentration was evaluated by measuring the potentiation of VCR cytotoxicity in GC3/Cl cell line.; type: functional, cell-based; settings: Homo sapiens
Procedure, shortened: (§3)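 Colony-formation assay. Cells were given graded VCR or VLB continuously for 7 days at 37 °C, with or without modulator at the concentration that alone reduced colony formation by 10%. Colonies were then stained with crystal violet and counted. Vinca IC50 values were derived with and without modulator, and the result was expressed as fold potentiation.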

GC3/Cl [7] = test: Inhibitory concentration was evaluated by measuring the potentiation of VLB cytotoxicity in GC3/Cl cell line.; type: functional, cell-based; settings: Homo sapiens; procedure, shortened: as §3
KB [8] = test: Concentration required to produce 50% reduction in clonogenic survival of KB8-5 cell line.; type: functional, cell-based; settings: Homo sapiens; procedure, shortened: as §2
KB [9] = test: Inhibitory concentration was evaluated by measuring the potentiation of VCR cytotoxicity in KB8-5 cell line.; type: functional, cell-based; settings: Homo sapiens; procedure, shortened: as §3
KB [10] = test: Inhibitory concentration was evaluated by measuring the potentiation of VLB cytotoxicity in KB8-5 cell line.; type: functional, cell-based; settings: Homo sapiens; procedure, shortened: as §3
KB [11] = test: Concentration required to produce 10% reduction in clonogenic survival of KB8-5 cell line.; type: functional; settings: Homo sapiens; procedure, shortened: as §2
GC3/Cl [12] = test: Increase in the accumulation of vincristine in multi-drug resistant GC3/Cl (human adenocarcinoma) cell line in vitro.; type: functional
KB [13] = test: Percent control was evaluated by measuring the ability to increase the vinca alkaloid, vinblastine(VLB) in KB8-5 cell line.; type: functional, Homo sapiens; procedure, shortened: as §1
KB [14] = test: Percent control was evaluated by measuring the ability to increase the vinca alkaloid, vincristine(VCR) in KB8-5 cell line.; type: functional, Homo sapiens; procedure, shortened: as §1

Row | SMILES | Control (GC3/Cl [1]) [%] | Control (KB [2]) [%] | Control (KB [3]) [%] | IC10 (GC3/Cl [4]) [µM] | IC50 (GC3/Cl [5]) [µM] | IC50 (GC3/Cl [6]) [µM] | IC50 (GC3/Cl [7]) [µM] | IC50 (KB [8]) [µM] | IC50 (KB [9]) [µM] | IC50 (KB [10]) [µM] | IC10 (KB [11]) [µM] | Control (GC3/Cl [12]) [%] | Control (KB [13]) [%] | Control (KB [14]) [%]
1 | CCN(CC)CCCCN1c2ccccc2Oc2ccccc21 | 737 | 211 | 697 | – | – | – | – | – | – | – | – | – | – | –
2 | c1ccc2c(c1)Oc1ccccc1N2CCCCN1CCOCC1 | 1175 | 702 | 2684 | 10 | 17 | 0.0024 | 0.002 | 18 | 0.0045 | 0.002 | 6 | – | – | –
3 | COc1ccc(CCN(C)CCCC(C#N)(c2ccc(OC)c(OC)c2)C(C)C)cc1OC (stereo not given) | – | – | 1124 | – | – | – | – | – | – | – | – | – | – | –
4 | O=C(CN1CCCCC1)N1c2ccccc2Oc2ccccc21 | – | 326 | 2023 | 40 | 88 | 0.0029 | 0.0022 | 73 | 0.006 | 0.0023 | 40 | – | – | –
5 | c1ccc2c(c1)Oc1ccccc1N2CCCN1CCCC1 | 757 | 408 | 969 | – | – | – | – | – | – | – | – | 250 | – | –
6 | O=C(CN1CCOCC1)N1c2ccccc2Oc2ccccc21 | – | 290 | 674 | – | – | – | – | – | – | – | – | – | – | –
7 | CCN(CC)CC(=O)N1c2ccccc2Oc2ccccc21 | – | 184 | 953 | – | – | – | – | – | – | – | – | 160 | – | –
8 | OCCN(CCO)CCCN1c2ccccc2Oc2ccccc21 | 1070 | 473 | 1666 | 25 | 37 | 0.0048 | 0.002 | 38 | 0.0059 | 0.0027 | 25 | – | – | –
9 | O=C(N1c2ccccc2Oc2ccccc21)C(F)(F)F | – | 415 | 827 | – | – | – | – | – | – | – | – | 230 | – | –
10 | OCCN(CCO)CCCCN1c2ccccc2Oc2ccccc21 | 1165 | 92 | 403 | – | 16 | – | – | < 10 | – | – | – | – | – | –
11 | c1ccc2c(c1)Oc1ccccc1N2CCCCN1CCCC1 | 1315 | 198 | 477 | – | 7 | – | – | < 7 | – | – | – | – | – | –
12 | O=C(CCl)N1c2ccccc2Oc2ccccc21 | – | – | – | – | – | – | – | – | – | – | – | – | 236 | 138
13 | ClCCCCN1c2ccccc2Oc2ccccc21 | 361 | 398 | 792 | – | – | – | – | – | – | – | – | – | – | –
14 | c1ccc2c(c1)Oc1ccccc1N2CCCN1CCCCC1 | 633 | 435 | 1227 | – | – | – | – | – | – | – | – | – | – | –
15 | ClCCCN1c2ccccc2Oc2ccccc21 | 570 | 454 | 342 | 50 | 83 | 0.002 | 0.0017 | 57 | 0.0118 | 0.0053 | 20 | – | – | –
16 | O=C(CN1CCCC1)N1c2ccccc2Oc2ccccc21 | – | 188 | 776 | – | – | – | – | – | – | – | – | – | – | –
17 | OCCN1CCN(CCCCN2c3ccccc3Oc3ccccc32)CC1 | 1340 | 91 | 188 | – | 7 | – | – | < 7 | – | – | – | – | – | –
18 | c1ccc2c(c1)Oc1ccccc1N2CCCCN1CCCCC1 | 1121 | 196 | 1071 | – | 7 | – | – | < 7 | – | – | – | – | – | –
19 | O=C(CN1CCN(CCO)CC1)N1c2ccccc2Oc2ccccc21 | – | 280 | 776 | – | – | – | – | – | – | – | – | – | – | –
20 | OCCN1CCN(CCCN2c3ccccc3Oc3ccccc32)CC1 | 879 | 343 | 824 | – | – | – | – | – | – | – | – | – | – | –
21 | CCN(CC)CCCN1c2ccccc2Oc2ccccc21 | 1025 | 546 | 2123 | – | 10 | – | – | 15 | – | – | – | – | – | –
22 | c1ccc2c(c1)Oc1ccccc1N2CCCN1CCOCC1 | 960 | 742 | 1717 | 25 | 40 | 0.0021 | 0.002 | 73 | 0.0019 | 0.0016 | 25 | – | – | –
